The target of data set [1] is T1, Cytochrome P450 2B6 (Homo sapiens, UniProt P20813).
T1 sequence (P20813 whole entry): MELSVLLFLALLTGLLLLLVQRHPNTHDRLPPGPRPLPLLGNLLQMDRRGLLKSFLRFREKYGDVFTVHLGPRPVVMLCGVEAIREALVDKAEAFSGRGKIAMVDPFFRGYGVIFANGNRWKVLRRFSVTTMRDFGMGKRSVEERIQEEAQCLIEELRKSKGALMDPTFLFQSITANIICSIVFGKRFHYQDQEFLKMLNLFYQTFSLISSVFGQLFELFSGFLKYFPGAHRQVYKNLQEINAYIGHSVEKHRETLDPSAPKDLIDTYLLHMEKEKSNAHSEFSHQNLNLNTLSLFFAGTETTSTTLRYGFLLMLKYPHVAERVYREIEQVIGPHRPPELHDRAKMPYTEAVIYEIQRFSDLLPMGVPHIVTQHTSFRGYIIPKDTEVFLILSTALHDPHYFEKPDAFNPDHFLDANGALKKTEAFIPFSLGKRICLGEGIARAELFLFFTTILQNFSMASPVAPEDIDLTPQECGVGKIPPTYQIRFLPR
Briefly: Inhibition of CYP2B6 in human liver microsomes assessed as bupropion hydroxylation preincubated for 15 mins by LC-MS/MS analysis in presence of NADPH. The data set is classed as ADME. In a few lines: (§1)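 Pooled HLM from 15 donors, probe substrate near its experimentally determined level, in 100 mM phosphate buffer pH 7.4 at 37°C. Saxagliptin tested at 0.1–50 µM, M2 at 0.1–200 µM. Direct inhibition: 3-min equilibration, then reaction started with 1 mM NADPH. Time-dependent inhibition: 15-min preincubation with or without NADPH, then substrate added.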
A general note: Liver microsomes are vesicles of endoplasmic reticulum, rich in cytochrome P450 enzymes.

Data set [2] addresses T2, Cytochrome P450 2C8 (Homo sapiens, UniProt P10632).
T2 sequence (P10632 whole entry): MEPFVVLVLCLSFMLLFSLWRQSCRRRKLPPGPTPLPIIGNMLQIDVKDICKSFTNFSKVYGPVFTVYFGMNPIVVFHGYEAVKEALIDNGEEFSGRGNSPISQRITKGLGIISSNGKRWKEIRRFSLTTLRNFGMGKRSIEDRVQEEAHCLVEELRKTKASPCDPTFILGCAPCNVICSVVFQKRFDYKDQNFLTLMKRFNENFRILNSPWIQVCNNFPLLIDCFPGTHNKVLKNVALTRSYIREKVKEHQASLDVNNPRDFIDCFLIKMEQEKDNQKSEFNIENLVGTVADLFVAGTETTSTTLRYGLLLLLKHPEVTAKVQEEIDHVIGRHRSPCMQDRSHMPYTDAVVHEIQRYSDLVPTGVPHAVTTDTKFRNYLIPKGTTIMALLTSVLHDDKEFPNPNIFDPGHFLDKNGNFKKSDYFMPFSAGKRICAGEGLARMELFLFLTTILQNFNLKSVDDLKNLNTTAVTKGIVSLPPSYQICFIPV
Briefly: Inhibition of CYP2C8 in human liver microsomes assessed as paclitaxel 6alpha-hydroxylation preincubated for 15 mins by LC-MS/MS analysis in presence of NADPH. It counts as ADME. Summed up: as §1

For data set [3], the target named is T1, Cytochrome P450 2B6. Briefly: Inhibition of CYP2B6 in human liver microsomes assessed as bupropion hydroxylation after 3 mins by LC-MS/MS analysis in presence of NADPH. The data set is classed as ADME. In a few lines:
as §1

Data set [4] addresses T3, Cytochrome P450 2C9 (Homo sapiens, UniProt P11712). Put plainly: Inhibition of CYP2C9 in human liver microsomes assessed as paclitaxel 6alpha-hydroxylation preincubated for 15 mins by LC-MS/MS analysis in presence of NADPH. The data set is classed as ADME. The settings on record: in the assay text read “tolbutamide hydroxylation” for “paclitaxel 6alpha-hydroxylation”. In a few lines: as §1

Data set [5] concerns the target T4, Cytochrome P450 2C19 (Homo sapiens, UniProt P33261). Put plainly: Inhibition of CYP2C19 in human liver microsomes assessed as (S)-mephenytoin 4'-hydroxylation preincubated for 15 mins by LC-MS/MS analysis. The data set is classed as ADME. In a few lines: as §1
The target of data set [6] is T5, Cytochrome P450 2D6 (Homo sapiens, UniProt P10635). Put plainly: Inhibition of CYP2D6 in human liver microsomes assessed as bufuralol 1'-hydroxylation preincubated for 15 mins by LC-MS/MS analysis. It counts as ADME. In a few lines: (§2)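 Time-dependent format. Pooled human liver microsomes (15 donors) were preincubated 15 min at 37°C with test compound, with and without 1 mM NADPH. The probe substrate was then added at the same concentration as in the direct assay.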
T5 sequence (P10635 whole entry): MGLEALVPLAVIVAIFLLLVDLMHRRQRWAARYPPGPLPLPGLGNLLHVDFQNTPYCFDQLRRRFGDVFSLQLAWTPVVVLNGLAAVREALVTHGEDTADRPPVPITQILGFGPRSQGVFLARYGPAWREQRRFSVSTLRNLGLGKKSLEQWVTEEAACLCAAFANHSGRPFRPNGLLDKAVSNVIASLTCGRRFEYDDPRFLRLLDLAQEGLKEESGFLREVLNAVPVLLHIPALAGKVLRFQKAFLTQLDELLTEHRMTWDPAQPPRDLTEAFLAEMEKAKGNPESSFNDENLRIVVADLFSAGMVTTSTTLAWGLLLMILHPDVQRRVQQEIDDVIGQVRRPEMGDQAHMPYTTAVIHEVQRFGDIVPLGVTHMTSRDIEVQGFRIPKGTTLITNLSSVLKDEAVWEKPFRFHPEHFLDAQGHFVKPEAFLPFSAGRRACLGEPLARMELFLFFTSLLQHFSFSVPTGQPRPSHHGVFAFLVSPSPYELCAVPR

For data set [7], the system named is Liver microsome. Briefly: Drug metabolism in human liver microsomes assessed as formation of 5-hydroxy saxagliptin Michaelis-Menten kinetic analysis. The data set is classed as ADME. Summed up: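 M2 formation kinetics measured in triplicate at twelve saxagliptin concentrations from 1 to 800 µM. Enzyme source was pooled HLM (0.25 mg/ml, 30 min, 37°C) or expressed CYP3A4 or CYP3A5 (10 pmol/ml, 10 min). Incubations contained 1 mM NADPH and 2 mM MgCl2 in phosphate buffer pH 7.4.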

Data set [8] deals with T5, Cytochrome P450 2D6. Put plainly: Inhibition of CYP2D6 in human liver microsomes assessed as bufuralol 1'-hydroxylation after 3 mins by LC-MS/MS analysis. It counts as ADME.
The target of data set [9] is T3, Cytochrome P450 2C9. Briefly: Inhibition of CYP2C9 in human liver microsomes assessed as paclitaxel 6alpha-hydroxylation after 3 mins by LC-MS/MS analysis in presence of NADPH. The data set is classed as ADME. The following applies: in the assay text read “tolbutamide hydroxylation” for “paclitaxel 6alpha-hydroxylation”. Summed up: as §1
Data set [10] deals with T6, Cytochrome P450 2E1 (Homo sapiens, UniProt P05181). Put plainly: Inhibition of CYP2E1 in human liver microsomes assessed as chlorzoxazone 6-hydroxylation after 3 mins by LC-MS/MS analysis in presence of NADPH. It counts as ADME.
T6 sequence (P05181 whole entry): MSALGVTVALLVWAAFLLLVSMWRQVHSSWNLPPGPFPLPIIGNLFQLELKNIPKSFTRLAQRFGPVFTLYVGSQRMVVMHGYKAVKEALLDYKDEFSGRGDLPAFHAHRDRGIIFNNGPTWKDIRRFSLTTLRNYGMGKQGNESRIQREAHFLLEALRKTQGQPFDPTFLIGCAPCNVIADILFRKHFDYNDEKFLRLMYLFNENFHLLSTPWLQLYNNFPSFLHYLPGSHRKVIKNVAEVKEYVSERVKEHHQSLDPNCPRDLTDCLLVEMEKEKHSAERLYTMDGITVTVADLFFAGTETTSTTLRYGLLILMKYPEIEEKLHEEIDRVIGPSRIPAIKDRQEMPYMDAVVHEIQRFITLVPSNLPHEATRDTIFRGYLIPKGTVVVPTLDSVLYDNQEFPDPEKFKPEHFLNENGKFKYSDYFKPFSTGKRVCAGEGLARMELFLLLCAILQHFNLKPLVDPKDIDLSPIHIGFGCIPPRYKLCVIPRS
Data set [11] concerns the target T4, Cytochrome P450 2C19. Put plainly: Inhibition of CYP2C19 in human liver microsomes assessed as (S)-mephenytoin 4'-hydroxylation after 3 mins by LC-MS/MS analysis. It counts as ADME. In a few lines: as §1
Data set [12] deals with T2, Cytochrome P450 2C8. Briefly: Inhibition of CYP2C8 in human liver microsomes assessed as paclitaxel 6alpha-hydroxylation after 3 mins by LC-MS/MS analysis in presence of NADPH. The data set is classed as ADME. In a few lines: as §1
Data set [13] in a line: Drug metabolism in human assessed as metabolite level in urine at 50 mg, po up to 168 hrs by LC-MS/MS analysis. It counts as ADME, organism-based. The following applies: in vivo. Summed up: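 Single 50-mg oral solution dose of [14C]saxagliptin (91.5 µCi) given to healthy male subjects after a 10-h fast. Urine collected as 0–12 h and 12–24 h pools, then in 24-h intervals to 168 h. Saxagliptin and M2 measured by validated positive-ESI LC-MS/MS with MRM; urine standard curves 25–5000 ng/ml for saxagliptin and 50–10,000 ng/ml for M2.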

In data set [14] the target is T6, Cytochrome P450 2E1. Put plainly: Inhibition of CYP2E1 in human liver microsomes assessed as chlorzoxazone 6-hydroxylation preincubated for 15 mins by LC-MS/MS analysis in presence of NADPH. It counts as ADME. Summed up: as §2

The structures appear in SMILES notation.

T4 sequence (P33261 whole entry): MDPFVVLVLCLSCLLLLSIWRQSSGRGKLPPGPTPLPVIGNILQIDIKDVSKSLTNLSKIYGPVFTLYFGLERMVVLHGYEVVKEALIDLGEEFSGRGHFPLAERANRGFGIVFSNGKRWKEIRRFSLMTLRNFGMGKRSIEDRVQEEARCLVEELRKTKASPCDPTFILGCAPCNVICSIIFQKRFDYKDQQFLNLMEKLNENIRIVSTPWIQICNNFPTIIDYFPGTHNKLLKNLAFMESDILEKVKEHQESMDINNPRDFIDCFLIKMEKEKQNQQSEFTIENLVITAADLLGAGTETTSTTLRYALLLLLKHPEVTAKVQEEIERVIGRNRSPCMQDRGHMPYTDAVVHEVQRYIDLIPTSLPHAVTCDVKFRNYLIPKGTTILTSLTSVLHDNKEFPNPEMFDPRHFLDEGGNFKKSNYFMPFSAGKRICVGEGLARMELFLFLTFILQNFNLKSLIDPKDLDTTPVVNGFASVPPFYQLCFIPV
T3 sequence (P11712 whole entry): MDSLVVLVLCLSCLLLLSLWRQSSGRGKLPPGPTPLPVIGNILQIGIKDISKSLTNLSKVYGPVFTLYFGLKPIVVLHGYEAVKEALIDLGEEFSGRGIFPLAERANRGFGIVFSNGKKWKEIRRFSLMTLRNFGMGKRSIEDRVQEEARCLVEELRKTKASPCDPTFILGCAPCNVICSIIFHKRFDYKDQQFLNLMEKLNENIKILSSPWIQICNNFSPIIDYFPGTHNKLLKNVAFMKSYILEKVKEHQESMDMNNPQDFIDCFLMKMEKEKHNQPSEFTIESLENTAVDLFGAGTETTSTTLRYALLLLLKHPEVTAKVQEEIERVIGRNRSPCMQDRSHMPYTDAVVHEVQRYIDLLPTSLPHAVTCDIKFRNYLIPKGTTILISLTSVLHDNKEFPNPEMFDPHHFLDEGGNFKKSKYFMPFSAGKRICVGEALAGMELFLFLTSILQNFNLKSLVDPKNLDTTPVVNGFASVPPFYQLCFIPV

A word on the IC50: it is the concentration needed to halve the response being measured. As a reminder, the Km is the substrate concentration at which the rate is half of its maximum. A word on the Vmax: it is the rate approached at saturating substrate. On to `N#C[C@@H]1C[C@@H]2C[C@@H]2N1C(=O)[C@@H](N)C12CC3CC(CC(O)(C3)C1)C2` [SAXAGLIPTIN ANHYDROUS], for which the IC50 in data set [1], in data set [2], in data set [3], in data set [4], in data set [5] and in [6] was above 50 µM throughout. Moreover, the IC50 in [8], in data set [9], in [10], in data set [11], in data set [12] and in [14] was above 50 µM in each case. In data set [7], the Km stood at 94.8 µM. The Vmax in [7] is given as 496 pmol/min. Besides, in [13], the Drug metabolism entry was “metabolite_detected”.
On to `N#C[C@@H]1C[C@@H]2C[C@@H]2N1C(=O)[C@@H](N)C12CC3CC(O)(CC(O)(C3)C1)C2`, for which the IC50 in data set [1], in [2], in [3], in [4], in data set [5] and in data set [6] was above 200 µM throughout. Moreover, the IC50 in data set [8], in data set [9], in data set [10], in data set [11], in data set [12] and in data set [14] was above 200 µM each time.

Source of the values: ChEMBL document CHEMBL3526095, “Characterization of the in vitro and in vivo metabolism and disposition and cytochrome P450 inhibition/induction profile of saxagliptin in human” (Drug Metab Dispos, 2012).
